{"data": "Assay results pooled from the literature", "target": "Ephrin type-B receptor 4 (EPHB4, Homo sapiens, UniProt P54760)", "One construct used (P54760 16-987)": "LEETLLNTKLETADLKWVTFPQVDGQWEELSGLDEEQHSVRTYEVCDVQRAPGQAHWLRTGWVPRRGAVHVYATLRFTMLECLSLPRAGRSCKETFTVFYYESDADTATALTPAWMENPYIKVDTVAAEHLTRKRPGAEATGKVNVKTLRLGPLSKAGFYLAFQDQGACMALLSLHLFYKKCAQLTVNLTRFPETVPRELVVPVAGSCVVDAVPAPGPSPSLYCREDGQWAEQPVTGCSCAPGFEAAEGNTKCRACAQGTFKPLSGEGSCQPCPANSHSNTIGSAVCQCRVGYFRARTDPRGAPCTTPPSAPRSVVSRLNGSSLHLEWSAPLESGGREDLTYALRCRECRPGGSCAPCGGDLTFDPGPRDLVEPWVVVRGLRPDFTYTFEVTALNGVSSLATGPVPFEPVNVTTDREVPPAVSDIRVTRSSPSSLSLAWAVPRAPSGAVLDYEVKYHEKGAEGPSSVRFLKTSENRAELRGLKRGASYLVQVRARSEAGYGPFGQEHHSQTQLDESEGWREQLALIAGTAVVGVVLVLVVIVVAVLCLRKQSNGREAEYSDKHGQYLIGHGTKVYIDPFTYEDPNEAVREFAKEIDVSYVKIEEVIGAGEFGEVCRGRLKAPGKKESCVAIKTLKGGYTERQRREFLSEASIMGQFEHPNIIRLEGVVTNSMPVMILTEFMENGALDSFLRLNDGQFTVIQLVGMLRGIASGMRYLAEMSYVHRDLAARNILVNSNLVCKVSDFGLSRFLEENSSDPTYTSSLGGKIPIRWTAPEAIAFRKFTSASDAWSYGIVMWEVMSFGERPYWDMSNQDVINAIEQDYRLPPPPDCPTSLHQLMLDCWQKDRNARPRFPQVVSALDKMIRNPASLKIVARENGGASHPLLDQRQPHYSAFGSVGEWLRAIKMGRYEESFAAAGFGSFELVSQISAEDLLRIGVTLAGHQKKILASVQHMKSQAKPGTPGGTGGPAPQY", "note": "Protocols differ between the studies behind these lines."}
{"Structure (SMILES)": "CC(=O)Nc1c(C(C)=O)c(=O)n(C)c2nc(-c3ccc(Cl)cc3Cl)c(-c3ccc(Cl)cc3)cc12", "observed": "cell-free assay", "technique": "competition with immobilised ligand", "tested at": "1 µM", "measurement": "remaining binding", "result": "100%"}
{"Structure (SMILES)": "Oc1ccc(-c2nc(-c3ccncc3)c(-c3ccc(F)cc3)[nH]2)cc1", "observed": "cell-free assay", "tested at": "0.5 µM", "measurement": "remaining signal", "result": "89%"}
{"Structure (SMILES)": "CCOc1cc(-c2nncn2C)ccc1Nc1ncc2cc(C)nc(NCC(C)(C)C)c2n1", "observed": "enzyme activity", "mode": "inhibitor", "technique": "FRET", "tested at": "1 µM", "measurement": "inhibition", "result": "< 15%"}
{"Structure (SMILES)": "Cc1[nH]c(/C=C2\\C(=O)Nc3ccc(F)cc32)c(C)c1C(=O)N[C@H]1CCN(C(=O)N(C)C)C1", "observed": "enzyme activity", "mode": "inhibitor", "tested at": "1 µM", "measurement": "remaining activity", "result": "101%"}
{"Structure (SMILES)": "CCN(CC)c1ccc(C2=NNC(=O)CC2C)cc1[N+](=O)[O-] (stereo not drawn)", "observed": "enzyme activity", "mode": "inhibitor", "tested at": "10 µM", "measurement": "remaining activity", "result": "100%"}
{"Structure (SMILES)": "O=C(N[C@H]1CCCCC/C=C\\C2C[C@@]2(C(=O)O)NC(=O)[C@@H]2C[C@@H](Oc3ccncc3)CN2C1=O)OC1CCCC1 (stereo partly drawn)", "observed": "cell-free assay", "technique": "competition with immobilised ligand", "tested at": "1 µM", "measurement": "remaining binding", "result": "100%"}
{"Structure (SMILES)": "CSc1nc(C)c(-c2ccnc(Nc3ccc(N4CCOCC4)cc3)c2)[nH]1", "observed": "cell-free assay", "mode": "inhibitor", "tested at": "10 µM", "measurement": "inhibition", "result": "18.2%"}
{"Structure (SMILES)": "CCCS(=O)(=O)Nc1ccc(F)c(C(=O)c2c[nH]c3ncc(-c4ccc(Cl)cc4)cc23)c1F", "observed": "enzyme activity", "mode": "inhibitor", "tested at": "1 µM", "measurement": "inhibition", "result": "< 20%"}
{"Structure (SMILES)": "c1ccc(N2CCN(Cc3nc4ccccc4[nH]3)CC2)nc1", "observed": "cell-free assay", "technique": "competition with immobilised ligand", "tested at": "1 µM", "measurement": "remaining binding", "result": "100%"}
{"Structure (SMILES)": "Cc1sc(C(=O)NC2COC2)cc1-n1cc(NC(=O)Nc2c(F)cccc2Cl)cn1", "observed": "enzyme activity", "mode": "inhibitor", "tested at": "10 µM", "measurement": "remaining activity", "result": "93.7%"}
{"Structure (SMILES)": "COc1cc2ncnc(Nc3ccc(Oc4ccccc4)c(C)c3C)c2cc1OC", "observed": "enzyme activity", "mode": "inhibitor", "tested at": "1 µM", "measurement": "inhibition", "result": "3%"}
{"Structure (SMILES)": "Cc1cc(NC(=O)c2cccc3cc(-c4cccc5[nH]nc(N)c45)ccc23)ccc1F", "observed": "enzyme activity", "mode": "inhibitor", "tested at": "0.1 µM", "measurement": "activity vs control", "result": "109%"}
{"Structure (SMILES)": "Cc1ccc(Nc2nccc(N(C)c3ccc4c(C)n(C)nc4c3)n2)cc1S(N)(=O)=O", "observed": "cell-free assay", "tested at": "0.5 µM", "measurement": "remaining signal", "result": "93.8%"}
{"Structure (SMILES)": "CNCc1ccc(-c2cc(-c3nc(-c4ccc(S(=O)(=O)C(C)C)cc4)cnc3N)on2)cc1", "observed": "enzyme activity", "mode": "inhibitor", "tested at": "2 µM", "measurement": "inhibition", "result": "10%"}
{"Structure (SMILES)": "Cc1c[nH]c2nccc(Oc3c(F)cc(Nc4cc(Cl)nc(N)n4)cc3F)c12", "observed": "cell-free assay", "technique": "competition with immobilised ligand", "tested at": "0.1 µM", "measurement": "remaining binding", "result": "100%"}
{"Structure (SMILES)": "Oc1cccc(-c2nc(N3CCOCC3)c3oc4ncccc4c3n2)c1", "observed": "enzyme activity", "mode": "inhibitor", "tested at": "10 µM", "measurement": "remaining activity", "result": "86%"}
{"Structure (SMILES)": "Cc1nc(Cc2cccc(C(F)(F)F)c2)sc1-c1ccc(C(N)=O)nc1", "observed": "cell-free assay", "technique": "competition with immobilised ligand", "tested at": "1 µM", "measurement": "remaining binding", "result": "100%"}
{"Structure (SMILES)": "C[S+]([O-])c1ccc(-c2nc(-c3ccncc3)c(-c3ccc(F)cc3)[nH]2)cc1 (stereo not drawn)", "observed": "cell-free assay", "tested at": "0.5 µM", "measurement": "remaining signal", "result": "91.1%"}
{"Structure (SMILES)": "CCCCNc1ncc2c(-c3ccc(F)cc3)nn(C[C@H]3CC[C@H](N)CC3)c2n1", "observed": "target engagement in cells", "mode": "inhibitor", "technique": "chemoproteomics", "tested at": "20 mM", "measurement": "inhibition", "result": "97.5%"}
{"Structure (SMILES)": "CC1=C(C#N)[C@@H](c2ccc3[nH]nc(C)c3c2)C(C#N)=C(c2ccc(Cl)cc2)N1", "observed": "cell-free assay", "technique": "competition with immobilised ligand", "tested at": "1 µM", "measurement": "remaining binding", "result": "100%"}
{"Structure (SMILES)": "CC(C)(C)c1nc2c(s1)c1nc(N)ncc1c1ccc(NS(=O)(=O)c3c(F)cccc3F)c(F)c12", "observed": "enzyme activity", "mode": "inhibitor", "technique": "radiometric", "tested at": "1 µM", "measurement": "remaining activity", "result": "93%"}
